From ChEMBL document CHEMBL1124968, “Synthesis and biological activity of new HMG-CoA reductase inhibitors. 2. Derivatives of 7-(1H-pyrrol-3-yl)-substituted-3,5-dihydroxyhept-6(E)-enoic (-heptanoic) acids” (J Med Chem, 1990)

Experiments:
[1] = biological target: T1, 3-hydroxy-3-methylglutaryl-coenzyme A reductase (Rattus norvegicus) (UniProt P51639); test: In vitro inhibition of solubilized, partially purified rat liver HMG-CoA reductase relative to mevinolin
T1 sequence (whole entry): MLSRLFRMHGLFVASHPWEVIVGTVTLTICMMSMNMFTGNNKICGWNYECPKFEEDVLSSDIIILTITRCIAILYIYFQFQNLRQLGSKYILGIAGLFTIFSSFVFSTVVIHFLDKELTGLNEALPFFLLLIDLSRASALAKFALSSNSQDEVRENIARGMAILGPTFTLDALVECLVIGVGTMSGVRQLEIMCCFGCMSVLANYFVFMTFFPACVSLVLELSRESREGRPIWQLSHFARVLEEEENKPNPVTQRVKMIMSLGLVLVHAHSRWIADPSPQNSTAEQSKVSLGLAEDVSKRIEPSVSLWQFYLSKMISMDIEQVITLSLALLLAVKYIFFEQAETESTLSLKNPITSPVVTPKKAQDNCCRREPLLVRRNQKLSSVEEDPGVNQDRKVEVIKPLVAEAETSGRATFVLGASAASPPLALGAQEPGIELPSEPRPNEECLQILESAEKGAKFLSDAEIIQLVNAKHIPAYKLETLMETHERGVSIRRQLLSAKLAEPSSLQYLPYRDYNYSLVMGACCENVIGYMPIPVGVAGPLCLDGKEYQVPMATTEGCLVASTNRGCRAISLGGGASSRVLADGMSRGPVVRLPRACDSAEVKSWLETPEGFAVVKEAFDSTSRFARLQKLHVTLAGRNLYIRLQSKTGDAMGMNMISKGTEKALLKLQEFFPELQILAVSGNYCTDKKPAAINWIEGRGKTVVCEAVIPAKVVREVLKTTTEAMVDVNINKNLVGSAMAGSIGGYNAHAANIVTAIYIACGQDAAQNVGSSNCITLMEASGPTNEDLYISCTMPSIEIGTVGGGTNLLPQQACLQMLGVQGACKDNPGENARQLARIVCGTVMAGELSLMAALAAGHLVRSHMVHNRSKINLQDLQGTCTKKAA

[2] = biological target: T2, 3-hydroxy-3-methylglutaryl-coenzyme A reductase (Rattus norvegicus, UniProt P51639); test: In vitro inhibition of HMG-CoA reductase of rat liver
T2 sequence (P51639 whole entry): T1 sequence (whole entry)

[3] = biological target: T3, 3-hydroxy-3-methylglutaryl-coenzyme A reductase (Homo sapiens, UniProt P04035); test: Inhibition of cellular HMG-CoA reductase in cultures of hepatic cells (HEP G2, a human hepatoma cell line); format: cell-based
T3 sequence (P04035 whole entry): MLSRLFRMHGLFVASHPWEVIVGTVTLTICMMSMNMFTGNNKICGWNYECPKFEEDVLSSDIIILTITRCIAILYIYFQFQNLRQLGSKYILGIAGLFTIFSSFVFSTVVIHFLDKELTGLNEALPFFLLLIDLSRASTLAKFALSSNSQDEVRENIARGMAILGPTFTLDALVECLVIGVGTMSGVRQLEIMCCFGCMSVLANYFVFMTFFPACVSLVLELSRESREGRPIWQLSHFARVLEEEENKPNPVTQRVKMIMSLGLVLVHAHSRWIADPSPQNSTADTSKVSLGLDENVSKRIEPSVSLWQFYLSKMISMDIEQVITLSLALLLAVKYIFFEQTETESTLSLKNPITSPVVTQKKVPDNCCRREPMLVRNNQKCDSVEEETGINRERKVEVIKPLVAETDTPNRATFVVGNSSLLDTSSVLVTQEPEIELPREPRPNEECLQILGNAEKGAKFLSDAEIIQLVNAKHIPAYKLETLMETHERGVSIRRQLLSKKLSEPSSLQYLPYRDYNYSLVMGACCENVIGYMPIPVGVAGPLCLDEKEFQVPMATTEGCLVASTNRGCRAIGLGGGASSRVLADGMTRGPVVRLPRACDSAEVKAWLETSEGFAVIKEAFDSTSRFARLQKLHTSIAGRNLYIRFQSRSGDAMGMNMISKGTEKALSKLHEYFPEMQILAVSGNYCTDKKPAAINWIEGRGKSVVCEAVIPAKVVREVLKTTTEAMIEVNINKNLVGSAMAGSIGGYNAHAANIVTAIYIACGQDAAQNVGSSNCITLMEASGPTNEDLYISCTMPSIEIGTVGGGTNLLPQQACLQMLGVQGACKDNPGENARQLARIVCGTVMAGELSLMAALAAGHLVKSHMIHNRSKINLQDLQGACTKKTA
Summary of the method: (§1)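 HEP G2 human hepatoma cells in culture; cellular HMG-CoA reductase inhibition read as reduced incorporation of sodium [14C]acetate into cholesterol; IC50 values varied somewhat between cell batches. Assay system as in the preceding paper.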

[4] = biological target: T4, 3-hydroxy-3-methylglutaryl-coenzyme A reductase (Homo sapiens) (UniProt P04035); test: Inhibition of cellular HMG-CoA reductase in cultures of hepatic cells (HEP G2, a human hepatoma cell line) relative to mevinolin; format: cell-based; summary of the method: as §1
T4 sequence (whole entry): T3 sequence (P04035 whole entry)

[5] = test system: Rattus norvegicus; test: Inhibition of hepatic cholesterol de novo synthesis in male rats after po administration, relative to mevinolin; format: functional
Summary of the method: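 Male rats dosed orally. […] Dose 5 mg/kg bw for lactone form, optically pure; 10 mg/kg bw for racemic sodium salts. Potency expressed against optically pure mevinolin tested under the same conditions.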

[6] = test system: Oryctolagus cuniculus; test: Percent decrease in total plasma cholesterol in rabbit was determined after oral administration of a dose of 20 mg/kg for 10 days; format: functional; design: scale not given: the % may be the effect or the level left
Summary of the method: (§2)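 Normally fed normolipemic rabbits given oral doses repeatedly (20 mg/kg for 10 days, n = 6; 10 mg/kg for 6 days, n = 4); total plasma cholesterol decrease expressed as percent.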

[7] = test system: Canis familiaris; test: Percent decrease in plasma LDL-cholesterol in dog was determined after oral administration of a dose of 20 mg/kg for 14 days; format: functional, Canis lupus familiaris; design: scale not given: the % may be the effect or the level left
Summary of the method: (§3)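 Normally fed male beagle dogs (n = 4) given drug orally each day (20 mg/kg for 14 days or 10 mg/kg for 19 days); plasma LDL- and HDL-cholesterol followed as percent change.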

[8] = test system: Rattus norvegicus; test: Inhibition of hepatic cholesterol de novo synthesis in male rats after po administration; values are per cent of control
[9] = test system: Canis familiaris; test: Percent increase in plasma HDL-cholesterol in dog was determined after oral administration of a dose of 20 mg/kg for 14 days; format: functional, Canis lupus familiaris; summary of the method: as §3
[10] = test system: Canis familiaris; test: Percent increase in plasma HDL-cholesterol in dog was determined after oral administration of a dose of 10 mg/kg for 19 days; format: functional, Canis lupus familiaris; summary of the method: as §3
[11] = test system: Rattus norvegicus; test: Inhibition of hepatic cholesterol de novo synthesis in male rats after po administration,; values are per cent of control
[12] = test system: Oryctolagus cuniculus; test: Percent decrease in total plasma cholesterol in rabbit was determined after oral administration of a dose of 10 mg/kg for 6 days; format: functional; design: scale not given: the % may be the effect or the level left; summary of the method: as §2
[13] = test system: Canis familiaris; test: Percent decrease in plasma LDL-cholesterol in dog was determined after oral administration of a dose of 10 mg/kg for 19 days; format: functional, Canis lupus familiaris; design: scale not given: the % may be the effect or the level left; summary of the method: as §3

Relative potency [1] | IC50 [2] [nM] | IC50 [3] [nM] | Relative potency [4] | SMILES | further results
149 |  |  |  | Cc1c(-c2ccc(F)cc2)c(CC[C@@H](O)C[C@@H](O)CC(=O)O)c(C(C)C)n1-c1ccccc1 (racemic) [listing 1 of 2 here] | 
12 | 69 | 106 | 47 | CC(C)c1c(/C=C/[C@H](O)C[C@@H](O)CC(=O)O)c(-c2ccc(F)cc2)cn1C1CCCCC1 | 
128 | 6 | < 10 | > 500 | CC(C)c1c(CCC(O)CC(O)CC(=O)[O-])c(-c2ccc(F)cc2)cn1-c1ccccc1.[Na+] (racemic) | Relative potency [5]: 250; Activity [6]: 34%; Activity [7]: 48%; level, % of control [8]: 5.6%; Activity [9]: 14%
257 | 3 |  |  | CC(C)c1c(CC[C@@H](O)C[C@@H](O)CC(=O)O)c(-c2ccc(F)cc2)cn1-c1ccccc1 | 
 | 2.5 |  |  | Cc1c(-c2ccc(F)cc2)c(CC[C@@H](O)C[C@@H](O)CC(=O)O)c(C(C)C)n1-c1ccccc1 [listing 1 of 2 here] | 
85 |  |  |  | CC(C)c1c(CC[C@@H](O)C[C@@H](O)CC(=O)O)c(-c2ccc(F)cc2)cn1C(C)C [listing 1 of 2 here] | 
42 |  |  | 2500 | CC(C)c1c(CC[C@@H](O)C[C@@H](O)CC(=O)O)c(-c2ccc(F)cc2)cn1C(C)C (racemic) | 
 |  |  |  | CC(C)c1c(/C=C/[C@@H](O)C[C@@H](O)CC(=O)[O-])c(-c2ccc(F)cc2)cn1-c1ccccc1.[Na+] | level, % of control [8]: 5.5%
 | 9 |  |  | CC(C)c1c(CC[C@@H](O)C[C@@H](O)CC(=O)O)c(-c2ccc(F)cc2)cn1C(C)C [listing 2 of 2 here] | 
11 | 70 | 570 | 9 | Cc1c(CC[C@@H](O)C[C@@H](O)CC(=O)O)c(-c2ccc(F)cc2)c(C)n1-c1ccccc1 | 
3 | 250 | 5000 | 1 | Cc1c(/C=C/[C@@H](O)C[C@@H](O)CC(=O)O)c(-c2ccc(F)cc2)c(C)n1-c1ccccc1 | 
 |  |  |  | CC[C@H](C)C(=O)O[C@H]1C[C@@H](C)C=C2C=C[C@H](C)[C@H](CC[C@@H]3C[C@@H](O)CC(=O)O3)[C@H]21 [LOVASTATIN] | Activity [10]: 2%; level, % of control [11]: 14%; Activity [12]: 25%; Activity [13]: -18%
300 |  |  |  | Cc1c(-c2ccc(F)cc2)c(CC[C@@H](O)C[C@@H](O)CC(=O)O)c(C(C)C)n1-c1ccccc1 [listing 2 of 2 here] | 
9 | 100 | 270 | 19 | Cc1c(CC[C@@H](O)C[C@@H](O)CC(=O)O)c(-c2ccc(F)cc2)cn1C(C)C | 
 | 18 | 2 |  | CC(C)c1c(CC[C@@H](O)C[C@@H](O)CC(=O)[O-])c(-c2ccc(F)cc2)cn1C(C)C.[Na+] (racemic) | Relative potency [5]: 156; level, % of control [8]: 9%; Activity [12]: 42%
2 | 330 | 6000 | 1 | Cc1c(/C=C/[C@@H](O)C[C@@H](O)CC(=O)O)c(-c2ccc(F)cc2)cn1C(C)C | 
 |  |  |  | CC(C)c1c(CC[C@@H](O)C[C@@H](O)CC(=O)[O-])c(-c2ccc(F)cc2)cn1C1CCCCC1.[Na+] | level, % of control [8]: 6%
 | 5 |  |  | Cc1c(-c2ccc(F)cc2)c(CC[C@@H](O)C[C@@H](O)CC(=O)O)c(C(C)C)n1-c1ccccc1 (racemic) [listing 2 of 2 here] | 
